Tn7 DDE FP = DD(E)-Tn7 binding inhibition, primary FP screen. FP displacement of FITC-Tn7 peptide from fibrin DD(E); 0% = median of compound wells per plate. AID 720508. P02675. inhibition, % at 8.3 µM. hit rate 0.13% among 370,000;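 active = inhibition above the mean of compounds falling within the control limits plus 3 SD of them, cut at about 14% in these data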
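Assay system: human fibrin DD(E). Input: DD(E) 2 µM final. Medium: Tris buffer with calcium and detergent, pH 7.8. Compound dosing: single point at 8.3 µM. Timing: 10 min plus 3 h, room temperature. Technique: fluorescence polarization of the labelled Tn7 tracer. Read-out: percent inhibition. Replicates: singlicate testing.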
PLCb3 inh = inhibitors of human phospholipase C beta3; Purified PLC-beta3, fluorogenic substrate, fluorescence; inhibition, % at 12.2 µM; hit rate 0.18% among 370,000; AID 720704; in the data active = inhibition above about 11%
Target sequence (Q01970 whole entry, looked up): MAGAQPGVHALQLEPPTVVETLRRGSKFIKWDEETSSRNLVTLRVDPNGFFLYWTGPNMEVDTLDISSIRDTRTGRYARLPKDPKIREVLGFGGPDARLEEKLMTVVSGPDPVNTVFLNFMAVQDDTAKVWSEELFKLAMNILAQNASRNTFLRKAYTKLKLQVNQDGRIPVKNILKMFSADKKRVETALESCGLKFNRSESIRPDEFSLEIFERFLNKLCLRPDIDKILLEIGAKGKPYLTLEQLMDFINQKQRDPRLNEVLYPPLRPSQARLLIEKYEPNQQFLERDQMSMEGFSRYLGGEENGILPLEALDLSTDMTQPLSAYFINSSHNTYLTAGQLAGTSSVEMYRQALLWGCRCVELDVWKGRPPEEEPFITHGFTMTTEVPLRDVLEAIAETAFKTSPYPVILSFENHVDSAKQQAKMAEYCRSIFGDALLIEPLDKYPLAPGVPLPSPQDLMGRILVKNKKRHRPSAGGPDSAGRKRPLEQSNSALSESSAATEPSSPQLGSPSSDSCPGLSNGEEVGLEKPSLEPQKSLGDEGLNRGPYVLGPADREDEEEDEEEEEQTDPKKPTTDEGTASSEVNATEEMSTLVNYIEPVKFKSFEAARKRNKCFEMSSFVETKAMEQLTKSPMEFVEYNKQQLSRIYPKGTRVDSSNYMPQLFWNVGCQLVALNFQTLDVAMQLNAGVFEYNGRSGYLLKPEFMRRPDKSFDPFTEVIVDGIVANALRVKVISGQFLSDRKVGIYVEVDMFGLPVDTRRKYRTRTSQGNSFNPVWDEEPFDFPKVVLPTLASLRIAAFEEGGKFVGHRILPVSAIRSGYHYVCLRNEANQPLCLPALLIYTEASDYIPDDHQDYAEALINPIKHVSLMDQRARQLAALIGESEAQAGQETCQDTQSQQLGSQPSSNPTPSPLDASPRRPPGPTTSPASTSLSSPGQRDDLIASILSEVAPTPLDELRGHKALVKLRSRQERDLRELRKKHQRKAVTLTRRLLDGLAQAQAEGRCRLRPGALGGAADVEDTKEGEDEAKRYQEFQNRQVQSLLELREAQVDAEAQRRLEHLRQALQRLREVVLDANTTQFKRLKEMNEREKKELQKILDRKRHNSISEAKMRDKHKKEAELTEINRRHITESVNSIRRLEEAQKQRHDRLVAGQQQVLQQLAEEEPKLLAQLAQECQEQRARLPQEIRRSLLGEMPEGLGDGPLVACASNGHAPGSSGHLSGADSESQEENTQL
DNA FID counter = displaces DNA intercalator in HCV helicase counter-screen; inhibition, % at 7.9 µM; DNA fluorescent intercalator displacement, fluorescence; hit rate 0.17% among 290,000; in the data active = inhibition above about 37%;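 note: higher means more ethidium bromide displaced from hairpin DNA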
PLCg1 inh = blocks human PLC-gamma1 enzyme activity. P19174. purified PLC-gamma1, fluorogenic substrate, fluorescence. inhibition, % at 12.2 µM. hit rate 0.84% among 370,000. AID 720700; in the data active = inhibition above about 9.5%
Tn6 DDE FP = DD(E)-Tn6 binding inhibition, primary FP screen; hit rate 0.21% among 370,000; Fibrin DD(E) TRITC-Tn6 fluorescence polarization displacement; inhibition, % at 8.3 µM; AID 720509; P02675;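 active = inhibition above a per-campaign cutoff: mean of compounds within control limits plus 3 SD, cut at about 15% in these data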
Hits are given with their value; - = inactive; . = not tested or not shown. Compounds with a hit are over-represented: about 1.4% of the library has one in this group of screens.

SMILES	Tn7 DDE FP	PLCb3 inh	DNA FID counter	PLCg1 inh	Tn6 DDE FP
O=C(NCc1ccccc1)c1ccc(Cn2cc(C(F)(F)F)ccc2=O)cc1	-	-	-	-	-
CN1CCN(C(=O)c2cc3c(c(-c4cccc(C#CC(C)(C)O)c4)n2)[C@H](CCO)N(S(=O)C(C)(C)C)C3)CC1 (some centres not stated)	-	-	.	-	-
O=C(COC(=O)c1cccc(S(=O)(=O)N2CCOCC2)c1)Nc1ncc(Cl)cc1Cl	-	-	.	-	-
COc1nc(Nc2nc3ccccc3c(=O)[nH]2)nc2ccc(C)cc12	-	-	-	14	-
CC1(c2ccccc2Cl)NC(=O)N(CC(=O)Nc2cccnc2Cl)C1=O (configuration not stated)	-	-	.	-	-
CCc1cc(=O)oc2cc(OCC(=O)N3CCC[C@H]3C(=O)O)ccc12	-	-	95	-	-
COC(=O)C1C2C=CC3(CN(C(C)c4ccc(OC)cc4)C(=O)C13)O2 (configuration not stated)	-	-	-	-	-
O=C(c1ccc(S(=O)(=O)Cc2cc(F)ccc2F)c([N+](=O)[O-])c1)N1CCOCC1	-	-	.	-	-
NC[C@H](Cc1ccccc1)NCCCCC1CCCCC1	-	-	.	-	-
CC(C)(C)c1cc(CCC(=O)NCCc2ccccn2)cc(C(C)(C)C)c1O	-	-	-	-	-
COc1ccc(OCCCC(=O)OCC(=O)Nc2ncc(Cl)cc2Cl)cc1	-	-	.	-	-
CC1=NN(c2cccc(C(=O)O)c2)C(=O)/C1=C\C=C\c1ccco1	-	-	-	23	-
NC(=O)c1ccc(N=C2C(=O)Nc3ccc([N+](=O)[O-])cc32)cc1	-	-	-	11	-
COC(=O)Nc1ccc2c(c1)N(C(=O)CCN1CCN3CCCC3C1)c1ccccc1S2 (configuration not stated)	-	-	39	-	-
Clc1ccc2nc(N3CCNCC3)nc(-c3ccccc3)c2c1	-	-	44	-	-
COc1ccc(C(OCC(O)CNCCc2ccccc2)c2ccc(OC)cc2)cc1 (configuration not stated)	-	-	41	-	-
CC(C)C[C@H](NC(=O)c1[nH]cnc1C(=O)N[C@@H](C)C(=O)OCc1ccccc1)C(=O)OCc1ccccc1	-	-	.	11	-
CCn1c(CSc2nnc3ccccn23)nc2cc(C(=O)O)ccc21	-	-	-	-	20
O=C(/C=C/c1ccc(Cl)cc1)NC(=S)Nc1ccc(C(=O)O)cc1	-	-	-	11	-
COc1ccc(C[C@H]2CN3C(=NC[C@@H]3C(C)C)N2CCNC(=O)CCC2CCCCC2)cc1	-	-	-	-	-
CC(=O)Nc1c(O)nc(SCC(=O)Nc2c(C)cccc2C)[nH]c1=O	-	12	-	12	-
Cc1oc(-c2ccc(Cl)cc2)nc1CN1CCCC(C(=O)NCCCN2CCOCC2)C1 (configuration not stated)	-	-	45	-	-
O=[N+]([O-])c1ccc2nccn2c1	-	-	-	-	-
Cc1ccc(NC(=O)Cn2ncc3ccccc32)c(Cl)c1	-	-	-	-	-
CSc1cccc(NC(=O)C(=O)NCc2ccccc2)c1	-	-	-	-	-
SMILES	Tn7 DDE FP	PLCb3 inh	DNA FID counter	PLCg1 inh	Tn6 DDE FP
Cc1ccccc1NC(=O)CC1SC(=O)N(c2ccccc2)C1=O (configuration not stated)	-	-	-	-	-
CN1C2C=C3C(C#N)=C(N)C(C#N)(C#N)[C@H](c4c(F)cccc4F)[C@H]3C1CC2 (some centres not stated)	-	-	-	-	-
O=C1CC(N2CCN(c3ccc(F)cc3)CC2)C(=O)N1Cc1ccccc1 (configuration not stated)	-	-	-	-	-
Cc1ccc(OCC(O)CN2CCN(c3ccccn3)CC2)c(C)c1 (configuration not stated)	-	-	-	-	-
COc1ccc(CCNS(=O)(=O)c2ccc3[nH]c(=O)[nH]c3c2)cc1	-	-	.	-	-
NNc1ccc([N+](=O)[O-])c2[nH][nH]c(=O)c12	-	-	.	23	-
O=C(Oc1ccc(N(Cc2cccs2)C2=NS(=O)(=O)c3ccccc32)cc1)c1ccccc1	-	-	-	-	-
CC(C)(C)C1CCN2CCCC(c3ccc([N+](=O)[O-])cc3)(C1)C21OCCO1 (configuration not stated)	-	-	.	-	-
O=C1c2cccc(NCCNCCO)c2C(=O)c2cccc(NCCNCCO)c21	-	-	.	-	48
COc1cccc(-n2c(N)c(-c3nc4ccccc4[nH]3)sc2=S)c1	-	-	-	-	-
NN=C1c2ccccc2C(=O)C1C(=O)C(c1ccccc1)c1ccccc1 (configuration not stated)	-	-	.	-	19
CCCCNc1c(-c2ccccn2)nc2nc(C)cc(C)n12	-	-	.	-	-
CCN(CC)Cc1cc(Nc2ccnc3cc(Cl)ccc23)ccc1O	-	-	69	-	-
Cc1c(C(=O)N2CCCC2(C)C(=O)NCC(C)C)oc2ccccc12 (configuration not stated)	-	-	.	-	-
CC1Oc2ccccc2N(Cc2ccccc2F)C1=O (configuration not stated)	-	-	-	-	-
O=C(Nc1cccc(-c2cnc3ccccc3n2)c1)c1ccncc1	-	-	-	-	-
C1CSC2(N1)C1CC3CC(C1)CC2C3 (configuration not stated)	-	12	-	-	-
CCOC(=O)CSc1nc2sc3c(c2c(=O)n1-c1ccccc1)CCN(C(C)C)C3	-	-	-	-	19
CCOC(=O)c1c(NC(=O)C2COc3ccccc3O2)sc2c1CC(C)(C)NC2(C)C (configuration not stated)	-	-	43	-	-
CNC[C@H](Cc1ccccc1)NC[C@@H](Cc1cccc2ccccc12)NCCc1ccc(C)cc1	-	-	37	-	-
Cc1nc2c3cnn(-c4ccccc4)c3ncn2n1	-	-	-	-	-
CC1(C)CC(Cc2ccc(C(=O)c3ccccc3)cc2)N(C(=O)OC(C)(C)C)N1 (configuration not stated)	-	-	.	11	-
Cc1ccc(C(=O)NCc2ccco2)cc1S(=O)(=O)Nc1cccc(C)c1C	-	-	-	-	-
C#CCOCCOCCOCCNc1nc(N2CCN(C(=O)[C@H](CCCCN)n3cc([C@@H](N)CC(C)C)nn3)CC2)nc(N2CCN(C(=O)[C@H](Cc3cc4ccccc4[nH]3)n3cc([C@@H](N)Cc4ccc(O)cc4)nn3)CC2)n1	.	.	76	.	.
O=C(O)[C@@H](c1ccccc1)N1Cc2ccccc2C1=O	-	-	-	-	-
Cc1ccc(-c2nnn(CCC(=O)N3CCCCC3C)n2)cc1 (configuration not stated)	-	-	-	13	-
COc1ccc(CNC[C@@H](CCCCN(C)Cc2ccc(OC)cc2)N2C[C@H](c3ccccc3)N(CCc3ccc(Cl)c(Cl)c3)C(=O)C2=O)cc1	.	.	37	.	.
NC(=S)NN=C1c2cc(OCCN3CCOCC3)ccc2-c2ccc(OCCN3CCOCC3)cc21	-	-	54	-	-
